This note sets out measurements from ChEMBL document CHEMBL1131430, “Discovery and structure-activity relationship of the first non-peptide competitive human glucagon receptor antagonists” (J Med Chem, 1998).

The target in assay [1] is T1, Glucagon receptor (Homo sapiens, UniProt P47871). Briefly: Compound was evaluated for its binding affinity towards cloned human Glucagon receptor in BHK cells. Type of assay: cell-based. An outline of the steps:
(§1)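 Competition binding on plasma membranes (0.5 μg protein/well) from BHK cells stably expressing recombinant human glucagon receptor, selected with 0.5 mg/mL G-418. Nonspecific binding with 10⁻⁶ M glucagon. Filtration, gamma counting; IC50 mean ± SD, n = 2.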

The target of assay [2] is T1, Glucagon receptor. Briefly: Binding affinity towards cloned human glucagon receptor in BHK cells. Type of assay: cell-based. The gist of the method:
as §1

T1 sequence (P47871 whole entry): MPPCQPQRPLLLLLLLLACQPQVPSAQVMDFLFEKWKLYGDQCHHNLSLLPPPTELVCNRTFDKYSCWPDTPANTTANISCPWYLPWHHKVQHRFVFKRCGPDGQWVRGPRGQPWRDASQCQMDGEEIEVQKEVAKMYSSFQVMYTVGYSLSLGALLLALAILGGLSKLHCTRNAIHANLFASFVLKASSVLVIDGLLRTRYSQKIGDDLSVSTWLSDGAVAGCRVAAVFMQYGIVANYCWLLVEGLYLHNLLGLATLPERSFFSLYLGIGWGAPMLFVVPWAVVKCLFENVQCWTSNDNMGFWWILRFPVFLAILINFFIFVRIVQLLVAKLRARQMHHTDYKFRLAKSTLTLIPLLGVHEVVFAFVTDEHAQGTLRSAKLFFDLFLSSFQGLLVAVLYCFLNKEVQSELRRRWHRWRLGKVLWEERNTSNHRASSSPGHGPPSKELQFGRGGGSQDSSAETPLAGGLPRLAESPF

Usually IC50 stands for the point on the concentration scale where inhibition reaches its midpoint. Low values mean greater potency, high ones weaker potency. At Glucagon receptor [1], `O=C(CSc1nc2ccccc2[nH]1)c1ccc(O)c(O)c1` yielded an IC50 of 20 µM.
For `O=C(O)c1cccc(C(=O)CSc2nc3ccccc3[nH]2)c1`, the half-inhibitory concentration (IC50) at Glucagon receptor [2] is over 500 µM.
Still for that read-out and setting: with `O=C(O)c1cccc(COc2ccc3[nH]c(SCC(=O)c4ccc(O)c(O)c4)nc3c2)c1` the figure was 95 µM; with `O=C(CSc1nc2ccccc2[nH]1)c1cc(O)cc(O)c1`, over 500 µM.
Compound `O=C(CSc1ccc2ccccc2n1)c1ccc(O)c(O)c1` had an IC50 at Glucagon receptor [2] of 160 µM.
Still for that read-out and setting: with `O=C(CCCSc1nc2ccccc2[nH]1)c1ccc(O)c(O)c1` the figure was over 500 µM; with `COC(=O)c1cccc(COc2ccc3[nH]c(SCC(=O)c4ccc(O)c(O)c4)nc3c2)c1`, 16 µM; with `CC(C)(C)c1ccc2nc(SCC(=O)c3ccc(O)c(O)c3)[nH]c2c1`, 5.4 µM.
The same measure, in the same setting: with `CCCC(Sc1nc2ccccc2[nH]1)C(=O)c1ccc(O)c(O)c1` (stereo not drawn) the figure was over 500 µM; with `O=C(CSc1nc2ccccc2o1)c1ccc(O)c(O)c1`, 250 µM; with `Oc1ccc(/C(CSc2nc3ccccc3[nH]2)=N\OCc2ccccc2)cc1Cl`, over 500 µM.
Still for that read-out and setting: to `CO/N=C(/CSc1nc2ccccc2[nH]1)c1ccc(O)c(Cl)c1` belongs over 500 µM; to `Cn1c(SCC(=O)c2ccc(O)c(O)c2)nc2ccccc21`, over 500 µM; to `O=C(CSc1nc2ccccc2[nH]1)c1ccc(O)cc1`, over 60 µM.
Consider `O=C(O)c1ccc(C(=O)CSc2nc3ccccc3[nH]2)cc1`, for which the IC50 on Glucagon receptor [2] is over 500 µM.
Still for that read-out and setting: to `O/N=C(/CSc1nc2ccccc2[nH]1)c1ccc(O)c(Cl)c1` belongs over 500 µM.
On the same count and under the same terms, to `O=C(CSc1nc2ccccc2s1)c1ccc(O)c(O)c1` belongs 73 µM; to `O=C(CSc1nc2ccccc2[nH]1)c1cccc(O)c1`, 380 µM; to `COc1ccc2[nH]c(SCC(=O)c3ccc(O)c(O)c3)nc2c1`, 42 µM.
As for `O=C(CSc1nc2ccccc2[nH]1)c1ccccc1`, the IC50 on Glucagon receptor [2] is over 500 µM.
On the same count and under the same terms, with `O=C(CSc1nc2cc(Cl)c(Cl)cc2[nH]1)c1ccc(O)c(O)c1` the figure was 20 µM.
`COc1cc(C(=O)CSc2nc3ccccc3[nH]2)ccc1O` gave an IC50 at Glucagon receptor [2] of 41 µM.
Same read-out and setting: to `COc1ccc(C(=O)CSc2nc3ccccc3[nH]2)cc1OC` belongs over 500 µM.
Same read-out and setting: with `O=C(CSc1nc2ccccc2[nH]1)c1ccc(Cl)c(Cl)c1` the figure was over 500 µM; with `COC(=O)c1cccc(COc2ccc3[nH]c(SCC(=O)c4ccc(O)c(Cl)c4)nc3c2)c1`, 9.2 µM; with `Oc1ccc(C(O)CSc2nc3ccccc3[nH]2)cc1Cl` (stereo not drawn), over 500 µM.
For `O=C(CSc1nc(-c2ccccc2)c(-c2ccccc2)[nH]1)c1ccc(O)c(O)c1`, the IC50 at Glucagon receptor [2] is 180 µM.
Same read-out and setting: with `O=C(CSc1nc2cc(OCc3ccccc3)ccc2[nH]1)c1ccc(O)c(O)c1` the figure was 18 µM; with `O=C(CSc1nc2ccccc2[nH]1)c1ccc(O)c(Cl)c1`, 12 µM; with `O=C(CSc1nnc(-c2ccccc2)[nH]1)c1ccc(O)c(O)c1`, 55 µM.
Still for that read-out and setting: with `O=C(CSc1nc2ccccc2[nH]1)c1ccc(O)c(C(=O)O)c1` the figure was 200 µM; with `O=C(CSc1ncc[nH]1)c1ccc(O)c(O)c1`, over 500 µM; with `O=C(CSc1nc2ccc([N+](=O)[O-])cc2[nH]1)c1ccc(O)c(O)c1`, 55 µM.
